Results: PMC9624299 (ACS chemical biology, 2022)
pIC50: −log10 of the molar value.

Tests used:
T98G cells = experiment: Cell viability assay; type: cell-based, human; settings: for cytotoxicity (in words) / pIC50: T98G
In short: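 T98G cells were cultured in EMEM/10% FBS/1% pen-strep at 37 °C, 5% CO2, seeded and allowed to adhere. Where indicated, cells were pretreated 3 h with the MGMT inhibitor O6BG. Test compound was then added in DMSO (1% final). After 7 days, viability was read by Alamar Blue, with raptinal 20 μM as dead control; n ≥ 3, SEM.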

U87 cells = experiment: Cell viability assay; type: cell-based, human; settings: 7 days; for cytotoxicity (in words): U87; for pIC50: U87, no MGMT expression, MGMT(−)/MMR(+), Alamar Blue
In short: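 Cells were cultured in EMEM with 10% FBS and 1% pen-strep (37 °C, 5% CO2), seeded and allowed to adhere 3 h. Test compound was added in DMSO (1% final). After 7 days of incubation, viability was read by Alamar Blue, with raptinal 20 μM as dead control. IC50 taken from dose–response curves; n ≥ 3, SEM.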

linearized pBR322 DNA = experiment: DNA cross-linking/alkylation assay; type: biochemical; settings: linearized pBR322 DNA 150 ng, 37 °C, Tris pH 8.5, 15 h, agarose gel
In short: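 pBR322 was linearised with EcoRI, purified and taken up in 10 mM Tris-Cl pH 8.5. DNA (150 ng) was incubated with test compound (DMSO, 5% v/v) at 37 °C for 15 h. Cisplatin and MMS served as positive controls. Samples were denatured 15 min at 4 °C in NaOH-containing sucrose/bromophenol blue buffer (no NaOH for non-denatured controls). Gels were run on 1% neutral agarose with ethidium bromide in TBE, 124 V, 1 h.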

GL261 MGMT+ cells = experiment: Cell viability assay, GL261 MGMT+; type: cell-based, mouse
[1] = aqueous solution, PBS, pH 7.4, 37 °C; cited from earlier work
GL261 cells [2] = experiment: Cell viability assay, GL261; type: cell-based; settings: Mus musculus, GL261, 168 h
In short: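 Cells were grown in DMEM with 10% FBS and 1% pen-strep at 37 °C, 5% CO2, seeded and allowed to adhere. After 3 h, test compound was added in DMSO (1% final). Cells were incubated 7 days, and viability was assessed by Alamar Blue, with raptinal 20 μM as dead control.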

[3] = tested on: Salmonella typhimurium TA100 strain; experiment: Ames test, TA100; type: cell-based; settings: 30 μM, 5 days, no S9 activation, wells per 96
In short: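 TA100 S. typhimurium was grown overnight, then dispensed into 96-well plates (microplate Ames format) with test compound, growth medium and colorimetric indicator, without S9 activation. Plates were incubated 5 days, and the number of wells per plate showing revertant growth was scored by colour change.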

[4] = cited from earlier work
GBM cell lines = experiment: Cell viability assay; type: cell-based; settings: 7 days
In short: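 Panel lines were seeded and allowed to adhere 3 h, then dosed with test compound in DMSO (1% final) and incubated at 37 °C, 5% CO2 for 7 days. Viability was read by Alamar Blue, with raptinal 20 μM as dead control. IC50 values are from n ≥ 3, SEM.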

U118MG cells = experiment: Cell viability assay, U118MG; type: cell-based; settings: MGMT-expressing
RKO cells = experiment: Cell viability assay, RKO colon cancer; type: cell-based
[5] = Assessment of hematological toxicity; type: in vivo, CD-1 IGS mice; settings: mice, single 125 mg/kg IV dose, 7 days
[6] = tested on: Escherichia coli WP2 uvrA pKM101 strain; experiment: Ames test, WP2 uvrA pKM101; type: cell-based; settings: 30 μM
In short: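 E. coli WP2 uvrA pKM101 tester strain was run in the 96-well microplate version of the Ames test following the kit maker's instructions. Test compound was added at the indicated concentrations.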

D54 cells = experiment: Quantitation of O6-guanine DNA adducts in cells; type: cell-based; settings: D54, MGMT-negative; LC–MS/MS
glioblastoma = settings: GBM patients, TMZ added to RT; cited from earlier work
[7] = same schedule (once-per-day over five days); cited from earlier work
A172 cells = experiment: Quantitation of O6-guanine DNA adducts in cells; type: cell-based; settings: A172, MGMT-negative; LC–MS/MS
HCT116 cells = experiment: Cell viability assay, HCT116; type: cell-based
In short: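 HCT116 cells were grown in RPMI with 10% FBS and 1% pen-strep (37 °C, 5% CO2), seeded and allowed to adhere. Cells were tested with or without O6BG pretreatment. Test compound was added in DMSO (1% final) after 3 h. After 7 days, viability was read by Alamar Blue, with raptinal 20 μM as dead control.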

[8] = Hydrolytic stability studies; type: physicochemical; settings: for hydrolytic stability, percentage of prodrug remaining after 2 h: HPLC
In short: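 Compound (100 μM) was incubated in PBS at 37 °C, pH 7.4 (also pH 7 and 8). Aliquots taken at set time points were analysed by HPLC. Peak areas were compared with t0 to give percent prodrug remaining, including at 2 h.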

D341 Med cells = experiment: Cell viability assay, D341 Med medulloblastoma; type: cell-based; settings: Homo sapiens, 168 h
In short: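 D341 Med medulloblastoma cells were grown in EMEM with 20% FBS and 1% pen-strep (37 °C, 5% CO2). Cells were seeded and compound was added in DMSO (1% final) after 3 h. Incubation lasted 7 days, and viability was read by Alamar Blue, with raptinal 20 μM as dead control.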

GL261 cells [9] = experiment: Quantitation of O6-guanine DNA adducts in cells; type: cell-based, mouse; settings: 100, 300 or 500 μM, 8 h, LC–MS/MS
In short: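 GL261 cells were plated at 1 × 10^6 per well and exposed to test compound at 100, 300 or 500 μM (1% DMSO) for 8 h. Genomic DNA was extracted, then precipitated with sodium acetate and ethanol. DNA (10 μg) was hydrolysed to deoxynucleosides (37 °C, 6 h). O6-alkyl-dG was quantified by LC–MS/MS against a synthetic standard; n ≥ 3.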

GBM = settings: intracranial murine model of GBM; cited from earlier work
BBB permeability = type: in vivo, CD-1 IGS mice; settings: mice, 25 mg/kg IV, 15 min
In short: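 CD-1 IGS mice received 25 mg/kg by lateral tail vein in 5% DMSO, 10% Tween-20 and 85% SBE-βCD (30% w/v in water), and were killed at 15 min. Blood was taken, then mice were saline-perfused. Serum was acidified with 8.5% H3PO4. Brains were acidified (0.3% H3PO4), frozen, homogenised and centrifuged. Levels were measured by LC–MS/MS and used for brain:serum ratio; ≥3 mice/cohort.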

[10] = high MGMT expression, MGMT(+)/MMR(+), 7 days, Alamar Blue

CC(C)(C)Cn1nnc2c(C(N)=O)ncn2c1=O [Compound 6]
cytotoxicity (in words) (T98G cells; 7 days): inactive
cytotoxicity (in words) (U87 cells): inactive

NC(=O)c1ncn2c(=O)n(CCCl)nnc12 [MTZ, mitozolomide]
cytotoxicity (in words) (T98G cells; 7 days): robust cytotoxicity
cytotoxicity (in words) (U87 cells): robust cytotoxicity

CC#CCn1nnc2c(C(N)=O)ncn2c1=O [Compound 19]
DNA alkylation (in words) (linearized pBR322 DNA): Trace DNA alkylation
DNA interstrand cross-linking (in words) (linearized pBR322 DNA): definitively absent
pIC50 (T98G cells; [10]): 3.96
pIC50 (U87 cells): 4.43

CC(C)(C)n1nnc2c(C(N)=O)ncn2c1=O [Compound 5]
cytotoxicity (in words) (T98G cells; 7 days): inactive
cytotoxicity (in words) (U87 cells): inactive

Cn1nnc2c(C(N)=O)ncn2c1=O [TMZ, temozolomide]
effect of MGMT inhibitor pretreatment on cell death (GL261 MGMT+ cells; GL261 MGMT+ pre-treated with lomeguatrib): potentiation of cell death
pIC50 (GL261 MGMT+ cells; Mus musculus, GL261, 168 h): < 3.00
half-life in vitro [1]: 1.5 to 2 h
pIC50 (GL261 cells [2]): 3.92
revertant (mutated) colonies [3]: 35/96
half-life in vivo (t1/2) ([4]; human patients, human pharmacokinetics): 1.5 to 2 h
cerebral spinal fluid concentration as percentage of plasma concentration ([4]; humans, average): about 20%
difference in IC50 values between MGMT-negative and positive cell lines (GBM cell lines; expanded GBM panel): > 6 fold
DNA alkylation (in words) (linearized pBR322 DNA): cause DNA streaking
effect of MGMT inhibitor pretreatment on cell death (U118MG cells): cell death potentiation
pIC50 (T98G cells; Homo sapiens, 168 h): < 3.26
loss of activity in T98G relative to U87 (T98G cells; IC50 T98G vs U87): > 10 fold
effect of MGMT inhibitor pretreatment on cell death (T98G cells; T98G pretreated (3 h) with O6BG vs non-pretreated): dramatic potentiation of cell death
pIC50 (RKO cells; Homo sapiens): < 3.00
effect of MGMT inhibitor pretreatment on cell death (RKO cells; MGMT-expressing, MGMT inhibitor): cell death potentiation
white blood cell, lymphocyte and neutrophil counts (in words) [5]: depletions in white blood cells, lymphocytes, and neutrophils
mutagenicity (in words) [6]: highly mutagenic
revertant colonies ([6]; wells per 96): 95/96
O6-dG alkylation adducts (D54 cells): dose-dependent increase in methyl adducts
overall patient survival (glioblastoma): 15 months
survival benefit vs RT alone (glioblastoma): ≤ 8 month
reported MTD [7]: ~ 66 mg/kg
O6-dG alkylation adducts (A172 cells): dose-dependent increase in methyl adducts
effect of MGMT inhibitor pretreatment on cytotoxicity (HCT116 cells; HCT116 pretreated with O6BG): negligible potentiation
pIC50 (HCT116 cells; Homo sapiens, HCT-116, 168 h): < 3.10
hydrolytic stability, percentage of prodrug remaining after 2 h ([8]; PBS pH 7.4, 37 °C): 40%
half-life at 100 μM ([8]; PBS, pH 7.4): ~1.5 h
pIC50 (D341 Med cells): 3.34
O6-alkyl-2′-deoxyguanosine adducts (O6-Me-dG for TMZ, O6-Prop-dG for CPZ) (GL261 cells [9]): dose-dependent increase

CC(C)n1nnc2c(C(N)=O)ncn2c1=O [Compound 4]
cytotoxicity (in words) (T98G cells; 7 days): inactive
cytotoxicity (in words) (U87 cells): inactive

C#CCn1nnc2c(C(N)=O)ncn2c1=O [Compound 10]
efficacy in an intracranial efficacy model (in words) (GBM): limited efficacy
pIC50 (GBM cell lines; all cell lines of the expanded GBM panel): > 4.00
pIC50 (T98G cells; [10]): 4.11
brain:serum ratio (BBB permeability): 0.06 ± 0.01 ng/g:ng/mL
half-life ([8]; PBS pH 7.4, 37 °C): ~ 30 min
hydrolytic stability, percentage of prodrug remaining after 2 h ([8]; PBS pH 7.4, 37 °C): 8%
pIC50 (U87 cells): 4.54

NC(=O)c1ncn2c(=O)[nH]nnc12 [Compound 1]
cytotoxicity (in words) (T98G cells; 7 days): unable to induce cell death
cytotoxicity (in words) (U87 cells): unable to induce cell death

N.N.[Cl][Pt][Cl] [cisplatin]
DNA interstrand cross-linking (in words) (linearized pBR322 DNA): prevent the full denaturation of double-stranded DNA

C=CC=O [acrolein]
DNA alkylation (in words) (linearized pBR322 DNA): no evidence of alkylation
DNA interstrand cross-linking (in words) (linearized pBR322 DNA): interstrand cross-linking

CCn1nnc2c(C(N)=O)ncn2c1=O [Compound 2]
cytotoxicity (in words) (T98G cells; 7 days): much less active than TMZ
pIC50 (U87 cells): 3.33
cytotoxicity (in words) (U87 cells): much less active than TMZ

COS(C)(=O)=O [MMS, methylmethanesulfonate]
DNA alkylation (in words) (linearized pBR322 DNA): cause DNA streaking
